Data: ChEMBL document CHEMBL1944602, “Synthesis and biological characterisation of sirtuin inhibitors based on the tenovins” (Bioorg Med Chem, 2012)
Converted amounts (≈) assume the structure as drawn. The source made the active and inactive calls. No cut-off for these calls is given here.

Tests used:
[1] = molecular target: T1, NAD-dependent protein deacetylase sirtuin-1 (Homo sapiens) (UniProt Q96EB6); test: Inhibition of recombinant human SitT1 at 60 uM by Fluor de Lys fluorescence assay
T1 sequence (whole entry): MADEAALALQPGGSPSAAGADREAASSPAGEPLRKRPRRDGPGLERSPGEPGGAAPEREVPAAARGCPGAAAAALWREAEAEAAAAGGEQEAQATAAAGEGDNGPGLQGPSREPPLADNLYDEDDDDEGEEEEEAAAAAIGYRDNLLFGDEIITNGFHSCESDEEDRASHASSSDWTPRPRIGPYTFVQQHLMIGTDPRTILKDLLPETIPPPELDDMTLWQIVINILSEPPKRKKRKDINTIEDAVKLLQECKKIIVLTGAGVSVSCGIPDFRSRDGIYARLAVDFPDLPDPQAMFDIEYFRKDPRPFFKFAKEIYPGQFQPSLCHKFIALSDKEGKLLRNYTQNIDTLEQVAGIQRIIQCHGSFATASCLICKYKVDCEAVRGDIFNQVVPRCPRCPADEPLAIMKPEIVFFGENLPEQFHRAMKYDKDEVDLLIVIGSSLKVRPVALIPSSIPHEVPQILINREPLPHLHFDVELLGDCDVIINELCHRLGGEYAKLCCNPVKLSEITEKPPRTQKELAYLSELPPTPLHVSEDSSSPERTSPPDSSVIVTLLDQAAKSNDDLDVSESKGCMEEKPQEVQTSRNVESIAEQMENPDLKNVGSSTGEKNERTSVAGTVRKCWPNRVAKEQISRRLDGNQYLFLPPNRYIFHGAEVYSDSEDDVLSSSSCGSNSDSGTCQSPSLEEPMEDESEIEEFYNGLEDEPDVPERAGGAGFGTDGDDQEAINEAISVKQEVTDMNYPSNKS
Procedure, shortened: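 Human recombinant SirT1 deacetylation measured with the Fluor de Lys fluorescence kit at a fixed 60 µM inhibitor. Tested on two separate occasions; percent inhibition reported as a mean weighted to the standard error.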

[2] = molecular target: T1, NAD-dependent protein deacetylase sirtuin-1 (Homo sapiens); test: Inhibition of SirT1 assessed as increase in p53 expression in human MCF7 cells at 10 uM after 6 hrs by Western blotting; format: cell-based
Procedure, shortened: (§1)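 MCF-7 cells grown in DMEM with 10% FCS and gentamycin, seeded at 2 × 10⁵ per well on collagen-coated plates and incubated 42 h at 37 °C in 5% CO2. Compound in DMSO was added for 6 h. Lysis in LDS buffer, protein equalised by BCA, 4–12% bis-tris SDS-PAGE, PVDF blot. Total p53 detected with DO.1, PCNA as loading control, ECL detection. Scored semi-quantitatively against untreated level.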

[3] = molecular target: T1, NAD-dependent protein deacetylase sirtuin-1 (Homo sapiens); test: Inhibition of SirT1 assessed as increase in p53 expression in human MCF7 cells at 5 uM after 6 hrs by Western blotting; format: cell-based; procedure, shortened: as §1
[4] = molecular target: T1, NAD-dependent protein deacetylase sirtuin-1 (Homo sapiens); test: Inhibition of SirT1 assessed as increase in p53 expression in human MCF7 cells at 2 uM after 6 hrs by Western blotting; format: cell-based; procedure, shortened: as §1
[5] = molecular target: T1, NAD-dependent protein deacetylase sirtuin-1 (Homo sapiens); test: Inhibition of SirT1 in human ARN8 cells assessed as p53 activation at 20 uM by beta-galactosidase reporter gene assay relative to control; format: cell-based
Procedure, shortened: (§2)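 p53-dependent transcription measured with a beta-galactosidase reporter in ARN8 cells, run in triplicate. Read-out is the ratio of signal in treated cells to DMSO-control cells, given to 2 significant figures; a positive or negative activity call is also recorded.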

[6] = molecular target: T1, NAD-dependent protein deacetylase sirtuin-1 (Homo sapiens); test: Inhibition of SirT1 in human ARN8 cells assessed as p53 activation at 10 uM by beta-galactosidase reporter gene assay relative to control; format: cell-based; procedure, shortened: as §2
[7] = molecular target: T1, NAD-dependent protein deacetylase sirtuin-1 (Homo sapiens); test: Inhibition of SirT1 in human ARN8 cells assessed as p53 activation at 5 uM by beta-galactosidase reporter gene assay relative to control; format: cell-based; procedure, shortened: as §2
[8] = molecular target: T1, NAD-dependent protein deacetylase sirtuin-1 (Homo sapiens); test: Inhibition of SirT1 in human ARN8 cells assessed as p53 activation at 20 uM by beta-galactosidase reporter gene assay; format: cell-based; procedure, shortened: as §2
[9] = molecular target: T1, NAD-dependent protein deacetylase sirtuin-1 (Homo sapiens); test: Inhibition of SirT1 in human ARN8 cells assessed as p53 activation at 10 uM by beta-galactosidase reporter gene assay; format: cell-based; procedure, shortened: as §2
[10] = molecular target: T1, NAD-dependent protein deacetylase sirtuin-1 (Homo sapiens); test: Inhibition of SirT1 in human ARN8 cells assessed as p53 activation at 5 uM by beta-galactosidase reporter gene assay; format: cell-based; procedure, shortened: as §2
[11] = molecular target: T2, NAD-dependent protein deacetylase sirtuin-2 (Homo sapiens, UniProt Q8IXJ6); test: Inhibition of recombinant human SitT2 by Fluor de Lys fluorescence assay
T2 sequence (Q8IXJ6 whole entry): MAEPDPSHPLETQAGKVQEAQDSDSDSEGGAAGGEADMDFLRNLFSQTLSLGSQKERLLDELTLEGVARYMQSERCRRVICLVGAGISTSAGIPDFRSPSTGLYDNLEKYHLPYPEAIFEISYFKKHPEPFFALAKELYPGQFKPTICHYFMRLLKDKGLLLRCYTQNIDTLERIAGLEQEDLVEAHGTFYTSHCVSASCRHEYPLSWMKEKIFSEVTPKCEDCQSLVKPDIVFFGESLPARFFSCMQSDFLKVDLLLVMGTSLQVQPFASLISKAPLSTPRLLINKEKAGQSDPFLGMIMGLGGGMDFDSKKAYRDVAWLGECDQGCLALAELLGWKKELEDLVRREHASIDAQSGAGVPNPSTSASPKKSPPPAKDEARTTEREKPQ

[12] = molecular target: T3, NAD-dependent protein deacetylase sirtuin-1 (Homo sapiens, UniProt Q96EB6); test: Inhibition of recombinant human SitT1 by Fluor de Lys fluorescence assay
T3 sequence (Q96EB6 whole entry): T1 sequence (whole entry)

[13] = Solubility of the compound in water by UV spectrophotometry; format: physicochemical
Procedure, shortened: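 Extinction coefficient from absorbance at 273 nm of a 7-point 2-fold dilution series in acetonitrile; DMSO used first where needed. Coefficient taken from the slope of absorbance against molar concentration. Used to find the actual concentration of a nominal 100 µM aqueous solution made from 40 mM DMSO stock.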

inhibition [1]	inhibition [2]	inhibition [3]	inhibition [4]	fold change (FC) [5]	fold change (FC) [6]	fold change (FC) [7]	inhibition [8]	inhibition [9]	inhibition [10]	IC50 [11]	IC50 [12]	solubility [13]	Compound
9.9%				0.84	0.98	0.99	inactive	inactive	inactive	42.5 µM	> 90 µM		Cc1ccccc1C(=O)NC(=S)Nc1ccc(NC(=O)CCCCN(C)C)cc1
8.1%				0.97	1.1	1.04	inactive	inactive	inactive				CN(C)CCCCC(=O)Nc1ccc(NC(=S)NC(=O)c2ccc(Cl)c(Cl)c2)cc1
25.3%				1.2	1.1	1.1	inactive	inactive	inactive				COc1cccc(C(=O)NC(=S)Nc2ccc(NC(=O)CCCCN(C)C)cc2)c1
29.2%				1	1.1	1.1	inactive	inactive	inactive				CN(C)CCCCC(=O)Nc1ccc(NC(=S)NC(=O)c2cccc(Cl)c2)cc1
93.6%				6.5	7.3	6.9	Active	Active	Active	88.4 µM	21.7 µM		CN(C)CCCCC(=O)Nc1ccc(NC(=O)NC(=O)c2ccc(C(C)(C)C)cc2)cc1
5.2%				0.89	0.89	0.94	inactive	inactive	inactive	> 90 µM	> 90 µM		Cc1cccc(C(=O)NC(=S)Nc2ccc(NC(=O)CCCCN(C)C)cc2)c1
3.5%				0.92	0.97	1.1	inactive	inactive	inactive	> 90 µM	> 90 µM		CN(C)CCCCC(=O)Nc1ccc(NC(=S)NC(=O)c2ccccc2)cc1
	Active	Active	Active									0.12 µg/mL (≈ 0.325 µM)	CC(=O)Nc1ccc(NC(=S)NC(=O)c2ccc(C(C)(C)C)cc2)cc1

Continued, compound first:

Compound	inhibition [1]	inhibition [2]	inhibition [3]	inhibition [4]	fold change (FC) [5]	fold change (FC) [6]	fold change (FC) [7]	inhibition [8]	inhibition [9]	inhibition [10]	IC50 [11]	IC50 [12]	solubility [13]
CN(C)CCCCC(=O)Nc1ccc(N(C)C(=S)NC(=O)c2ccc(C(C)(C)C)cc2)cc1	6.6%	inactive	inactive	inactive									
CN(C)CCCCC(=O)Nc1ccc(NC(=S)NC(=O)c2ccc(Br)cc2)cc1	13.5%				1.01	1.1	1	inactive	inactive	inactive	55 µM	> 90 µM	
CN(C)CCCCCC(=O)Nc1ccc(NC(=S)NC(=O)c2ccc(C(C)(C)C)cc2)cc1.Cl	96.2%	Active	Active	Active							21.3 µM		> 0.97 µg/mL
CCCc1ccc(C(=O)NC(=S)Nc2ccc(NC(=O)CCCCN(C)C)cc2)cc1	50.9%				2.4	1.5	1	Active	Active	inactive	7.85 µM	60.2 µM	
CCCCCc1ccc(C(=O)NC(=S)Nc2ccc(NC(=O)CCCCN(C)C)cc2)cc1	73.2%				1.2	1.1	1.1		inactive	inactive	5.6 µM	36.7 µM	
Cc1ccc(C(=O)NC(=S)Nc2ccc(NC(=O)CCCCN(C)C)cc2)cc1	47.3%				1.1	1.1	1.2	inactive	inactive	inactive	> 90 µM	> 90 µM	
CN(C)CCCCCCCC(=O)Nc1ccc(NC(=S)NC(=O)c2ccc(C(C)(C)C)cc2)cc1.Cl	70.9%	Active	Active	Active							41.7 µM		> 1.01 µg/mL
CN(C)CCCCC(=O)Nc1ccc(NC(=S)NC(=O)c2cccc(Br)c2)cc1	70.5%				1.2	1.2	1.1		inactive	inactive			
CN(C)CCCCC(=O)Nc1ccc(NC(=S)NC(=O)c2ccccc2Cl)cc1	29.3%				1.2	1.1	1.2	inactive	inactive	inactive	> 90 µM	> 90 µM	
CN(C)CCCCC(=O)Nc1ccc(NC(=S)NC(=O)c2ccc(Cl)cc2)cc1	53.4%				1.01	1.2	1.1	inactive	inactive	inactive	> 90 µM	> 90 µM	
CN(C)CCCCNC(=O)c1ccc(NC(=S)NC(=O)c2ccc(C(C)(C)C)cc2)cc1	72.5%				5.5	3.9		Active	Active		12.4 µM	17.9 µM	
CN(C)CCCCC(=O)Nc1ccc(NC(=S)NC(=O)c2ccc(C(C)(C)C)c(Br)c2)cc1	93.5%				1.4	1.1	1.1	Active	inactive	inactive			
COc1ccc(C(=O)NC(=S)Nc2ccc(NC(=O)CCCCN(C)C)cc2)cc1	48.5%				1.12	1.1	1	inactive	inactive	inactive	50.6 µM	> 90 µM	
CC(C)c1ccc(C(=O)NC(=S)Nc2ccc(NC(=O)CCCCN(C)C)cc2)cc1	52.9%				12	11.1	8.7	Active	Active	Active	5.71 µM	42.7 µM	
